# PvdQ acylase – P. aeruginosa PvdQ acylase inhibition; purified PvdQ acylase, fluorescence plate reader; inhibition, % at 10 µM; actives 0.063% (n = 340,000); AID 488965; in the data active = inhibition above about 30%, passing the limit was not always enough;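 note: 0% = vehicle neutral wells and 100% = reference inhibitor wells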
# ERp5 block – ERp5 (human) disulfide isomerase inhibition | actives 0.05% (n = 350,000) | ERp5 insulin aggregation, absorbance 650 nm, 90 min | inhibition, % at 9.99 µM | Q15084;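 active = mean replicate inhibition above about 25%, with every replicate also reaching it, limit read from the data, passing the limit was not always enough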
# Target sequence (Q15084 whole entry, looked up): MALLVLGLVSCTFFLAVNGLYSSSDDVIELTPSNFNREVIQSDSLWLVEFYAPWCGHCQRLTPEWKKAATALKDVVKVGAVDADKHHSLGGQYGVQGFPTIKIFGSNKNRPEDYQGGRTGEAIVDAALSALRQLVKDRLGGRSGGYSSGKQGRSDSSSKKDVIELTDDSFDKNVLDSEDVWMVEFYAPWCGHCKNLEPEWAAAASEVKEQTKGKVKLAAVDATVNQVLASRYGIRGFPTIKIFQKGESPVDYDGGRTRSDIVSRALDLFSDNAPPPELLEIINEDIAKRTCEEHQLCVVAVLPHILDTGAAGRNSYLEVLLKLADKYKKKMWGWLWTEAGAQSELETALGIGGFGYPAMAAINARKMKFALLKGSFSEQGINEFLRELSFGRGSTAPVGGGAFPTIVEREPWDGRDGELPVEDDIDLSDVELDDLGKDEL
# IMP-1 inhibitor – inhibitors of Pseudomonas aeruginosa IMP-1 metallo-beta-lactamase | purified IMP-1, nitrocefin hydrolysis, epi-absorbance fluorescence | inhibition, % at 5.6 µM | actives 0.45% (n = 290,000) | AID 1556;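 active = inhibition above the mean plus 3 SD of all compounds in the same screening run, cut at about 4.5% in these data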;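 note: 0% = IMP-1 with DMSO and 100% = DMSO wells lacking enzyme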
#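 System: Purified IMP-1 | Read-out basis: Percent enzyme inhibition | Controls: IMP-1 with DMSO as 0%, enzyme-free DMSO as 100% | Replicates: One well per compound | Doses: 5.6 µM nominal single concentration | Detection: Epi-absorbance fluorescence, 480 nm excitation, 530 nm emission | Incubation: 25 °C, 15 min preincubation, 25 min reaction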
# PglD inh – inhibitors of Campylobacter jejuni PglD acetyltransferase; purified PglD enzyme, DTNB colorimetric CoA detection; inhibition, % at 12.5 µM; actives 0.098% (n = 360,000); in the data active = inhibition above about 16%, passing the limit was not always enough
# VIM-2 inh – inhibitors of Pseudomonas aeruginosa VIM-2 metallo-beta-lactamase. purified VIM-2, nitrocefin hydrolysis, epi-absorbance fluorescence. inhibition, % at 5.6 µM. actives 0.89% (n = 290,000);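 active = inhibition above the mean of all tested compounds plus 3 SD, cutoff set per screening run, cut at about 7.5% in these data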;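 note: red hydrolysis product quenches plate fluorescence so inhibitors raise well fluorescence; 0% = enzyme with DMSO and 100% = DMSO without enzyme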
# PDI turbidity – blocks human protein disulfide isomerase activity; P07237; PDI insulin aggregation turbidity, A650, 90 min; inhibition, % at 10 µM; actives 0.052% (n = 350,000); AID 588391;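 active = mean inhibition across replicates of 30% or more, whatever share of single replicates reach that level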
# An asterisk follows results filed as active; · = no result given. An excerpt weighted towards active compounds, which were near 1% of everything screened.
SMILES,PvdQ acylase,ERp5 block,IMP-1 inhibitor,PglD inh,VIM-2 inh,PDI turbidity
C[C@@H]1CN([C@@H](C)CO)C(=O)c2cc(NC(=O)Nc3ccc(C(F)(F)F)cc3)ccc2O[C@@H]1CN(C)C,·,6.5,·,-0.7,·,·
O=C(O)CCNc1cc(N2CCN(C(=O)c3ccco3)CC2)c2noc3c2c1C(=O)c1ccccc1-3,-9.0,-1.9,7.0*,1.3,0.1,-9.2
Cc1c(C#N)c(O)n(CCO)c(=O)c1N=Nc1ccc(S(N)(=O)=O)cc1,1.6,-1.2,-4.5,1.3,-1.6,5.7
COc1ccc(-n2nc([N+](=O)[O-])c(=NC3CCN(Cc4ccccc4)CC3)n2O)cc1,-11.1,1.9,9.4*,-6.8,-2.3,15.3
CC1=CCC(C(=O)O)C(C(=O)NC2CCCCC2)C1 (stereo unspecified),-11.7,-2.8,32.0*,3.5,-1.3,-9.4
O=C(N/N=C\C=C\c1ccc(Br)cc1)c1ccc2c(c1)OCO2,-4.4,1.4,24.7*,-4.8,0.3,12.2
N#CC(c1ccc(Cl)cc1)c1ccc2c(C(F)(F)F)cc(C(F)(F)F)nc2n1 (stereo unspecified),-14.6,·,-4.6,·,-4.5,-11.6
O=C(/C=C/c1ccc(O)cc1)c1ccc(O)cc1O,0.9,5.3,-3.8,0.6,-1.8,41.0*
CC(/C=N/n1c(-c2ccccn2)n[nH]c1=S)=C\c1ccccc1,·,2.1,-3.8,7.7,1.7,-5.3
O=C(Nc1ccc(F)cc1)N1C[C@H]2[C@@H](c3ccccc31)[C@@H](CO)N2C(=O)c1ccccc1F,·,0.7,·,4.7,·,·
CCN1CCCC1Cn1cnc2c([nH]c3cccc(Cl)c32)c1=O (stereo unspecified),6.0,·,1.6,-5.5,8.2*,2.1
CCOC(=O)/C=c1\s/c(=C\c2c(OCC)ccc3ccccc23)c(=O)n1CC(=O)NCC1CCCO1 (stereo unspecified),-7.5,·,-4.2,·,-1.3,1.7
Clc1ccccc1-c1nn2c(Cn3cnc4ccccc43)nnc2s1,-10.8,·,-4.6,-4.1,-1.0,2.2
Cc1noc(C)c1NC(=O)N(C)C[C@@H]1Oc2ccc(NC(=O)C3CC3)cc2CC(=O)N([C@@H](C)CO)C[C@H]1C,·,4.6,·,-4.4,·,·
COc1ccc(NS(=O)(=O)c2ccc3c(c2)[C@H]2C=CC[C@H]2[C@@H](c2ccc(C(=O)O)cc2)N3)cc1,-4.7,-2.9,21.7*,0.3,2.1,19.0
O=C(Nc1ccccc1F)N[C@H]1CC[C@@H](CCNS(=O)(=O)c2ccccc2)O[C@H]1CO,·,-0.3,·,27.5,·,·
CCCOc1ccc(-c2nc(=S)[nH][nH]2)cc1,-1.3,·,35.3*,0.9,6.3,3.2
C[C@@H]1CN([C@@H](C)CO)S(=O)(=O)c2ccc(-c3cncnc3)cc2O[C@H]1CN(C)CC1CC1,·,-1.1,·,1.7,·,·
CC(C)NC(=O)N(C)C[C@@H]1Oc2ccc(NC(=O)Cc3cn(C)c4ccccc34)cc2C(=O)N([C@H](C)CO)C[C@H]1C,·,-4.3,·,25.6*,·,·
CC(=O)Nc1ccc2c(CSc3nncs3)cc(=O)oc2c1,-6.2,-0.3,5.4*,-3.1,2.5,-1.4
CN(C)CC(=O)Nc1ccc2c(c1)[C@H]1C[C@H](CC(=O)N3CCc4ccccc4C3)O[C@@H](CO)[C@H]1O2,·,0.9,·,-1.7,·,·
COc1ccc2c(c1)Cc1sc(NC(C)=O)nc1-2,5.8,·,10.7*,-1.2,2.6,0.5
O=C(NC1CCCCCCC1)c1cccc(Cl)c1,73.8*,1.8,-1.4,-8.1,-2.7,3.1
CCCN(C)C[C@H]1OCCCC[C@@H](C)Oc2ccc(NC(=O)Nc3ccc(C(F)(F)F)cc3)cc2C(=O)N([C@H](C)CO)C[C@H]1C,·,-2.2,·,2.5,·,·
O=C(O)CCC(=O)N1N=C(c2ccc(Br)cc2)CC1c1cccs1 (stereo unspecified),-3.1,-1.1,-2.5,·,7.9*,0.1
SMILES,PvdQ acylase,ERp5 block,IMP-1 inhibitor,PglD inh,VIM-2 inh,PDI turbidity
C=CCn1c(=N)c(C(=O)NCCCOC)cc2c(=O)n3ccccc3nc21,-23.3,·,-3.1,-13.9,6.7,10.8
CNC(=S)N/N=C(\C)c1cccc([N+](=O)[O-])c1,-6.2,-1.0,-4.4,·,-3.5,-5.1
CC(C)CC#Cc1cnc2c(c1)C(=O)N([C@@H](C)CO)C[C@@H](C)[C@H](CN(C)C(=O)c1ccccc1F)O2,·,·,·,1.8,·,·
Cc1cc(Br)c(NC(=O)CSc2n[nH]c(N)n2)c(Br)c1,-15.6,1.2,·,-1.3,·,-2.1
C/C(=N\O)c1noc(C)c1C(=O)Nc1nccs1,-4.6,3.1,0.2,5.6,12.1*,-1.5
CO[C@@H]1CN(C)C(=O)c2cc(NC(C)=O)ccc2OC[C@H](C)N(CC2CC2)C[C@@H]1C,·,-3.2,·,1.3,·,·
Cc1ccc(N=Cc2cc(Cc3ccccc3Cl)cc([N+](=O)[O-])c2O)c(O)c1,0.9,·,6.3*,·,-2.3,-10.7
C[C@@H]1CN([C@@H](C)CO)C(=O)c2cc(-c3ccc(C#N)cc3)cnc2O[C@H]1CN(C)C(=O)Nc1ccc(F)cc1,·,0.8,·,-0.8,·,·
Cc1ccc(S(=O)(=O)N2CCCCC2)cc1NC(=O)CSc1ccc2c(c1)OCCO2,0.8,·,7.1*,-1.3,0.4,4.3
COc1ccc(C(=O)NC(=S)Nc2cccc3cc(O)ccc23)cc1OC,0.6,3.3,4.5*,-3.8,-0.4,3.0
CCC(C)NCCOc1ccccc1C (stereo unspecified),-15.2,-1.9,27.7*,-0.9,-3.1,-1.3
COC(=O)c1ccccc1NC1OC(=O)c2ccccc21 (stereo unspecified),0.5,-5.9,-3.5,-3.5,-3.0,-8.8
O=C(C1CCCC1)N1[C@@H]2CNc3ccccc3[C@@H]2[C@@H]1CO,·,-0.9,·,·,·,·
CC(C)C(NC(=O)c1ccc(F)cc1)C(=O)N1CCC1 (stereo unspecified),-11.0,2.3,·,-3.1,·,1.6
COc1ccc(-c2cc3nc(CCl)[nH]c(=O)c3s2)cc1,-9.1,0.0,-5.6,-0.7,-2.0,39.4*
Cc1ccc(S(=O)(=O)N(CC(=O)N2CCC(C)CC2)c2ccccc2)cc1,37.2*,-0.9,-1.1,·,0.7,1.8
O=C(NCc1ccc2[nH]c3c(c2c1)CCCC3)N1CCOCC1,·,·,-0.9,·,-0.1,·
O=C(/C=C/c1cccs1)Nc1ccncc1,35.8*,5.5,-3.4,·,-1.1,12.3
c1coc(CN(Cc2ccco2)c2ncnc3c2oc2ccccc23)c1,-7.3,·,4.7*,-2.1,0.1,-0.2
CCCCn1c2ccc(F)cc2c2nnc(SCCN3CCOCC3)nc21,-11.7,1.4,0.5,7.1,3.1,-0.7
C[C@H](CO)N1C[C@H](C)[C@H](CN(C)Cc2ccc(C(F)(F)F)cc2)Oc2ccc(NC(=O)Nc3cccc4ccccc34)cc2CC1=O,·,64.3*,·,2.5,·,·
CN(C)CCSc1nc(N)c2c3c(sc2n1)CN(C)CC3,-7.2,·,-1.4,-8.7,1.8,-8.7

# Screening results (PubChem BioAssay)
